Compound activity as filed in PubChem BioAssay.
Sampled rows, rich in hits. Any-hit rate of the full collection: about 0.72%.
mIAP block: mouse IAP inhibition | purified mouse IAP, CDP-Star luminescence, 30 min | inhibition, % at 10 µM | actives 0.2% (n = 330,000) | AID 2806;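 active = inhibition of at least 40% at 10 µM in the primary screen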;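 note: plate controls were DMSO with enzyme for no effect and no enzyme wells for full effect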
hIAP activ: human IAP activation; actives 0.16% (n = 330,000); P09923; activation factor at 10 µM; purified human IAP, CDP-Star luminescence, 30 min; stronger effect = higher value; 1 = vehicle-only enzyme, 0 = enzyme-free background; AID 2524;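 active = activation factor of the enzyme at least 2-fold when tested at 20 µM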
Target sequence (P09923 whole entry, looked up): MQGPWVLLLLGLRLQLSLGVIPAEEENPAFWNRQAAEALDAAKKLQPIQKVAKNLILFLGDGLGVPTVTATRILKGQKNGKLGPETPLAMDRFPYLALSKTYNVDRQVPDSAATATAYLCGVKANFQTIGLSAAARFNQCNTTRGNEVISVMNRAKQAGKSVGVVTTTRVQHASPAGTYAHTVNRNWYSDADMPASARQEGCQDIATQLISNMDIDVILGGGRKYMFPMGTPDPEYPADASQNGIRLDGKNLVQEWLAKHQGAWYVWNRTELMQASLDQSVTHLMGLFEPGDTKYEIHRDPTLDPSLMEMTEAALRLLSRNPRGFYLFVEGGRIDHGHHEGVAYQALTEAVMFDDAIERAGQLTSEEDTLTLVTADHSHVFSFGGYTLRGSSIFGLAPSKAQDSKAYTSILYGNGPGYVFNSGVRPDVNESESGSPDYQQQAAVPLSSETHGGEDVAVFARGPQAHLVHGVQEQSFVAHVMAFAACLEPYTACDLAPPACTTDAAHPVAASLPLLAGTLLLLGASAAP
mIAP act: mouse IAP activation; muIAP, CDP-Star luminescence, 30 min; stronger effect = higher value; 1 = vehicle-only enzyme signal, 0 = enzyme-free wells; activation factor at 10 µM; actives 0.24% (n = 330,000); AID 2805;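 active = activation factor of at least 2 at 20 µM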
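Assay system: mouse IAP enzyme / Compound: DMSO-dissolved test compounds / Timing: 30 min, room temperature / Measured by: luminescence from enzymatic CDP-Star hydrolysis / Control set: DMSO-only wells, enzyme-free buffer wells as negative control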
hIAP inh: blocks human intestinal alkaline phosphatase; actives 0.12% (n = 330,000); inhibition, % at 10 µM; P09923; AID 2544; purified IAP, CDP-Star luminescence, 30 min;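 active = inhibition reaching a set limit with compound at 10 µM in the primary screen, cut at about 35% in these data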;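 note: plate controls were DMSO wells with enzyme for no effect and no-enzyme buffer wells for full effect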
bIAP act: intestinal alkaline phosphatase (bovine) activation; purified bovine IAP, CDP-star luminescence, 30 min; stronger effect = higher value; fold of DMSO-control signal, blank-subtracted; activation factor at 20 µM; actives 0.17% (n = 200,000); AID 1016;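 active = activation factor of 2 or more at 20 µM, a signal rise over negative controls twice the positive control's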
bIAP inh: blocks bovine intestinal alkaline phosphatase activity; purified bovine IAP, CDP-star luminescence, 30 min; inhibition, % at 20 µM; 190,000 tested, under 10 active; AID 1019;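 active = over 50% inhibition of intestinal alkaline phosphatase at 20 µM in the single-dose screen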
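Assay system – bovine IAP enzyme · Quantity – bovine IAP at 1/65,000,000 final dilution · Detection – CDP-star luminescence signal · Times – 30 min reaction at room temperature · Also added – CDP-star substrate at 30 µM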
mIAP inh conf: mouse IAP inhibition confirmation | inhibition, % at 10 µM | purified mouse IAP, CDP-Star luminescence, 30 min | actives 4.7% (n = 11,000) | AID 434971 | shares compounds with mIAP block;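 active = inhibition of at least 40% at 10 µM in either of the two replicates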;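 note: plate controls were DMSO wells with enzyme for no effect and buffer wells lacking enzyme for full effect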
An asterisk follows results filed as active; i = inactive; . = no result given.

SMILES	mIAP block	hIAP activ	mIAP act	hIAP inh	bIAP act	bIAP inh	mIAP inh conf
O=C(/C=C/c1ccco1)NCc1ccc(F)cc1	0	0.96	1	4	1	-5	.
O=C(O)c1cc(-c2ccc(Cl)cc2)n(-c2ccc(F)cc2)n1	-10	0.92	1.1	8	.	.	.
CC(=O)Nc1ccc(S(=O)(=O)Nc2ccccn2)cc1	9	1.1	0.91	-9	1	4	.
Cc1cc2cccc(C)c2nc1SCC(=O)NNC(=O)c1ccco1	-8	1.7	1.1	-74	1.2	-23	.
C[N+](C)(C)C(Cc1ccccc1)C(=O)[O-] (stereo not given)	47*	0.86	0.53	14	.	.	51*
O=C(NCCCc1ccccc1)Nc1ccccc1	-35	1	1.3	-1	1	2	.
N=C1S/C(=C\c2ccco2)C(=O)N1c1ccc2c(c1)OCO2	52*	0.95	0.48	5	1.1	-6	78*
CN1CCN(S(=O)(=O)c2ccc3[nH]c(=O)oc3c2)CC1	43*	0.86	0.57	14	0.8	19	59*
Cc1ccccc1NC(=S)NC(NC(=O)c1ccccc1C)C(Cl)(Cl)Cl (stereo not given)	-105	1.3	2*	-31	1	4	-107
O=C(N/N=C/c1cc2c(cc1[N+](=O)[O-])OCO2)c1ccccn1	40*	1	0.6	0	.	.	58*
COc1cc(C(=O)NCCCNc2ccc([N+](=O)[O-])cc2)cc(OC)c1OC	13	0.89	0.87	11	1	-1	.
CCCCNC(=O)Oc1c(Br)cc2sc(=O)oc2c1Br	78*	1.1	0.22	-12	.	.	81*
Cc1ccc(C)c(OCCC(=O)Nc2cc(S(=O)(=O)N3CCCCC3)ccc2C)c1	-48	0.99	1.5	1	.	.	.
Cc1cc(F)ccc1S(=O)(=O)N1CCCOC1CNC(=O)C(=O)NC1CCCC1 (stereo not given)	-2	1.3	1	-25	.	.	.
COc1ccc(S(=O)(=O)N(C(C)=O)c2ccc(OC(C)=O)c3ccccc23)cc1[N+](=O)[O-]	6	0.83	0.94	16	0.7	27	.
CCOc1ccc(NC(=S)NC(=O)/C=C/c2ccco2)cc1	9	1.1	0.91	-7	.	.	.
CCOc1ccccc1CNC(=O)CCNS(=O)(=O)c1ccc2[nH]c(=O)oc2c1	61*	0.82	0.39	18	.	.	77*
COc1cc(NS(=O)(=O)c2ccc(NC(=S)NC(=O)/C=C/c3ccco3)cc2)ncn1	42*	0.9	0.58	10	1	-3	64*
N#Cc1ccc(/C=N/NC(=S)Nc2ccc(S(=O)(=O)N3CCOCC3)cc2)cc1	17	1	0.83	0	.	.	.
O=C(N/N=C/c1ccc([N+](=O)[O-])o1)c1ccc2c(c1)OCO2	45*	1.1	0.55	-8	.	.	55*
CCN(C[C@H]1N[C@@](Cc2ccccc2)(C(=O)OC)[C@H]2C(=O)N(C)C(=O)[C@@H]12)C(=O)Nc1ccc(C(F)(F)F)cc1	3	1.1	0.97	-10	.	.	.
Cc1ccc(NS(=O)(=O)c2ccc3[nH]c(=O)oc3c2)c(C)c1	80*	0.94	0.2	6	.	.	85*
Oc1cc2c(cc1O)C1c3ccc(O)c(O)c3OCC1(O)C2 (stereo not given)	74*	0.94	0.26	6	0.5	48	64*
COc1cc(OC)cc(-c2oc(=O)c3cc(OC)c(OC)cc3c2/C=C/c2ccc(F)cc2)c1	8	1	0.92	-2	.	.	.
CCOc1ccc(S(=O)(=O)Nc2ccc(O)c(Sc3ncn[nH]3)c2)cc1	44*	1.1	0.56	-6	1	-3	62*
CCCCCOc1ccc(C(=O)CCC(=O)NNC(=O)c2ccncc2)cc1	-178	1.8	2.8*	-82	.	.	-252
Oc1ccc(/C=N/Nc2cc(N3CCCC3)nc(N3CCCC3)n2)cc1O	68*	1	0.32	0	1	-3	76*
Cc1ccc(NC(=S)NC(NC(=O)c2ccccc2)C(Cl)(Cl)Cl)c(C)c1 (stereo not given)	-84	1.1	1.8	-6	1.2	-18	.
COc1ccc(NC(=O)NC23CC4(C)CC(C)(CC(C)(C4)C2)C3)cc1	-207	1.3	3.1*	-30	1	0	-108
